Source: ChEMBL document CHEMBL2046365, “Total synthesis and antifungal activity of (2S,3R)-2-aminododecan-3-ol” (2012)
Converted amounts (≈) assume the structure as drawn.

How the values were obtained:
Type in all cases: functional
[1] = test system: Candida albicans; experiment: Antifungal activity against Candida albicans MTCC 3958 after 24 hrs by well diffusion method
Outline: (§1)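 Well diffusion on Mueller-Hinton agar plates, each surface-seeded with 0.1 mL of an MTCC Candida reference strain suspension at 1.5 × 10⁸ cfu/mL (0.5 McFarland). Compound added to 6.0 mm cork-bored wells at 300–1.4 per well; methanol well as negative control. Plates incubated 24 h at 30 °C. MIC taken as the lowest concentration giving an inhibition zone. Duplicates, mean reported.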

[2] = test system: Candida albicans; experiment: Antifungal activity against Candida albicans; outline: as §1
[3] = test system: Candida albicans; experiment: Antifungal activity against Candida albicans MTCC 854 after 24 hrs by well diffusion method; outline: as §1
[4] = test system: Candida albicans; experiment: Antifungal activity against Candida albicans MTCC 7315 after 24 hrs by well diffusion method; outline: as §1
[5] = test system: Candida albicans; experiment: Antifungal activity against Candida albicans MTCC 183 after 24 hrs by well diffusion method; outline: as §1
[6] = test system: Nakaseomyces glabratus; experiment: Antifungal activity against Candida glabrata; outline: as §1
[7] = test system: Candida parapsilosis; experiment: Antifungal activity against Candida parapsilosis MTCC 1744 after 24 hrs by well diffusion method; outline: as §1
[8] = test system: Nakaseomyces glabratus; experiment: Antifungal activity against Candida glabrata MTCC 3019 after 24 hrs by well diffusion method; outline: as §1
[9] = test system: [Candida] aaseri; experiment: Antifungal activity against Candida aaseri MTCC 1962 after 24 hrs by well diffusion method; outline: as §1
[10] = Lodderomyces parapsilosis, MTCC 1744, 24 h
[11] = Yamadazyma aaseri, MTCC 1962, 24 h

Molecule	MIC ([1]; MTCC 3958, 24 h) [µg/mL]	MIC [2] [µg/mL]	MIC ([3]; MTCC 854, 24 h) [µg/mL]	MIC ([4]; MTCC 7315, 24 h) [µg/mL]	MIC ([5]; MTCC 183, 24 h) [µg/mL]	MIC [6] [µg/mL]	MIC [7, 10] [µg/mL]	MIC ([8]; MTCC 3019, 24 h) [µg/mL]	MIC [9, 11] [µg/mL]	MIC [1] [µg/mL]	MIC [3] [µg/mL]	MIC [4] [µg/mL]	MIC [5] [µg/mL]	MIC [7] [µg/mL]	MIC [8] [µg/mL]	MIC [9] [µg/mL]
CCCCCCCCC[C@@H](O)[C@H](C)N	19.8 (≈ 98.3 µM)	0.7 (≈ 3.48 µM)	37.5 (≈ 186 µM)	9.9 (≈ 49.2 µM)	9.9 (≈ 49.2 µM)	30 (≈ 149 µM)	4.9 (≈ 24.3 µM)	9.9 (≈ 49.2 µM)	9.9 (≈ 49.2 µM)	–	–	–	–	–	–	–
C[C@@H]1[C@H](O)[C@@H](C)/C=C/C=C/C=C/C=C/C=C/C=C/C=C/[C@H](O[C@@H]2O[C@H](C)[C@@H](O)[C@H](N)[C@@H]2O)C[C@@H]2O[C@](O)(C[C@@H](O)C[C@@H](O)[C@H](O)CC[C@@H](O)C[C@@H](O)CC(=O)O[C@H]1C)C[C@H](O)[C@H]2C(=O)O [AMPHOTERICIN B]	300 (≈ 325 µM)	–	300 (≈ 325 µM)	300 (≈ 325 µM)	300 (≈ 325 µM)	–	300 (≈ 325 µM)	300 (≈ 325 µM)	300 (≈ 325 µM)	–	–	–	–	–	–	–
OC(Cn1cncn1)(Cn1cncn1)c1ccc(F)cc1F [FLUCONAZOLE]	75 (≈ 245 µM)	–	37.5 (≈ 122 µM)	37.5 (≈ 122 µM)	37.5 (≈ 122 µM)	–	18.8 (≈ 61.4 µM)	75 (≈ 245 µM)	75 (≈ 245 µM)	–	–	–	–	–	–	–
Clc1ccc(COC(Cn2ccnc2)c2ccc(Cl)cc2Cl)c(Cl)c1 (configuration not stated) [MICONAZOLE]	9.9 (≈ 23.8 µM)	–	9.9 (≈ 23.8 µM)	9.9 (≈ 23.8 µM)	9.9 (≈ 23.8 µM)	–	9.9 (≈ 23.8 µM)	9.9 (≈ 23.8 µM)	9.9 (≈ 23.8 µM)	–	–	–	–	–	–	–
NYSTATIN	–	–	–	–	–	–	–	–	–	150	150	150	150	150	150	150
